The text below walks through data of ChEMBL document CHEMBL1145782, “Systematic development of high affinity bis(ammonio)alkane-type allosteric enhancers of muscarinic ligand binding” (J Med Chem, 2003).

The target of assay [1] is T1, Muscarinic acetylcholine receptor M2 (Sus scrofa) (UniProt P06199).
T1 sequence (whole entry): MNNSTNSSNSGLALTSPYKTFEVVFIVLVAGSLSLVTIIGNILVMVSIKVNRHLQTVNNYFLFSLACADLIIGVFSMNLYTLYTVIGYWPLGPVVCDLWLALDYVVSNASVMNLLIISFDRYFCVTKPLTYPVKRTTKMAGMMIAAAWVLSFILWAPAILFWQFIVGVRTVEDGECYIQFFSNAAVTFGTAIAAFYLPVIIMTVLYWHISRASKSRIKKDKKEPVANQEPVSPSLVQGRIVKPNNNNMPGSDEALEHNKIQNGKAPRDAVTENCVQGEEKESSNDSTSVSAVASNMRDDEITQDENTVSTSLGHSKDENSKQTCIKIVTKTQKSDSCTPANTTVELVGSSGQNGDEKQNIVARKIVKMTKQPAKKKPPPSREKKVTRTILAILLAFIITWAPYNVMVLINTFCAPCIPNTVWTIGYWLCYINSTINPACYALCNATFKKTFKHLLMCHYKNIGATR
The experiment in a line: Cooperativity factor pAlpha at porcine heart ventricle muscarinic acetylcholine receptor M2. An outline of the steps: (§1)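 Pig heart ventricle homogenates in 2.7 mM MgHPO4, 45 mM Tris-HCl, pH 7.3, 37 °C; [3H]NMS 0.20 nM with increasing test compound concentrations; incubation 180–530 min, calculated to reach equilibrium. Nonspecific binding with 1 μM atropine; bound label separated by rapid vacuum filtration onto glass filters and counted by liquid scintillation. Affinities for free and NMS-occupied receptor derived from binding curves.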

Assay [2] concerns the target T1, Muscarinic acetylcholine receptor M2 (Sus scrofa). The experiment in a line: Tested for binding of [3H]N-methylscopolamine ([3H]NMS) at porcine heart ventricle muscarinic acetylcholine receptor M2 expressed as -logKa. In a few lines: as §1
Assay [3] concerns the target T2, Muscarinic acetylcholine receptor M2 (Sus scrofa, UniProt P06199).
T2 sequence (P06199 whole entry): T1 sequence (whole entry)
The experiment in a line: Effective concentration required to inhibit dissociation of [3H]NMS from porcine heart ventricles muscarinic acetylcholine receptor M2. An outline of the steps:
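[3H]NMS dissociation in pig heart ventricle homogenates, Mg/Tris buffer pH 7.3, 37 °C. Membranes equilibrated 30 min with 0.2 nM [3H]NMS, then 1 μM atropine added alone or with various test compound concentrations. Either complete time courses over 120 min or two-point measurement (0 and 10 min); monoexponential apparent k-1 by nonlinear regression; filtration and scintillation counting.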

For assay [4], the target named is T1, Muscarinic acetylcholine receptor M2 (Sus scrofa). The experiment in a line: Binding affinity for [3H]NMS-occupied muscarinic acetylcholine receptor M2 from porcine heart ventricle. An outline of the steps:
as §1

In assay [1], `Cc1ccc2c(c1)C(=O)N(CCC[N+](C)(C)CCCCCC[N+](C)(C)CC(C)(C)CN1C(=O)c3ccc(C)cc3C1=O)C2=O` returned a pAlpha of 0.03. In assay [2], this compound gave a -logKa of 7.41. Besides, a half-maximal response in assay [3] (EC50) required 0.0363 µM. In assay [4], this compound yielded a p alphaKa of 7.44.
For `CC(C)(CN1C(=O)c2ccccc2C1=O)C[N+](C)(C)CCCCCC[N+](C)(C)CC(C)(C)CN1C(=O)c2ccccc2C1=O` the same measures were -0.21, 7.08, 0.178 µM and 6.87.
Turning to `C[N+](C)(CCCCCC[N+](C)(C)CCCN1C(=O)C2C3c4ccccc4C(c4ccccc43)C2C1=O)CCCN1C(=O)c2ccccc2C1=O` (stereo unspecified), the pAlpha in assay [1] is -1.21. Besides, the -logKa in assay [2] was 7.78. Also, the concentration giving a half-maximal response (EC50) (as a rule, the concentration at which the effect is half-maximal) in assay [3] was 0.204 µM. This compound came in with a p alphaKa in assay [4] of 6.56.
Regarding `CC(C)(CN1C(=O)c2cccc3cccc(c23)C1=O)C[N+](C)(C)CCCCCC[N+](C)(C)CC(C)(C)CN1C(=O)c2cccc3cccc(c23)C1=O`, in assay [1], the pAlpha was 0.53. The compound also displayed a -logKa in assay [2] of 7.51. The compound further gave a half-maximal effective concentration (EC50) in assay [3] of 0.00851 µM. The p alphaKa in assay [4] is 8.04.
Regarding `Cc1ccc2c(c1)C(=O)N(CC(C)(C)C[N+](C)(C)CCCCCC[N+](C)(C)CCCN1C(=O)c3cccc4cccc(c34)C1=O)C2=O`, in assay [1], the pAlpha was -0.04. The same compound had a -logKa in assay [2] of 7.48. Besides, the response in assay [3] was half-maximal at 0.0363 µM (EC50). Also, the p alphaKa in assay [4] came to 7.44.
Take `CC(C)(CN1C(=O)c2ccccc2C1=O)C[N+](C)(C)CCCCCC[N+](C)(C)CCCN1C(=O)c2cccc3cccc(c23)C1=O`: the pAlpha in assay [1] is -0.005. Besides, the -logKa in assay [2] is 7.28. Moreover, the EC50 in assay [3] is 0.0525 µM. The p alphaKa in assay [4] is 7.28.
For `C[N+](C)(CCCCCC[N+](C)(C)CCCN1C(=O)c2ccccc2C1=O)CCCN1C(=O)c2ccccc2C1=O`, the pAlpha in assay [1] was -0.47. Also, the -logKa in assay [2] came out at 6.19. The compound also gave an EC50 in assay [3] of 1.35 µM. In addition, the p alphaKa in assay [4] came to 5.73.
With `C[N+](C)(CCCCCC[N+](C)(C)CCCN1C(=O)c2cc(Cl)c(Cl)cc2C1=O)CCCN1C(=O)c2cc(Cl)c(Cl)cc2C1=O`, the pAlpha in assay [1] was -0.29. In addition, the -logKa in assay [2] was 6.83. The compound further gave a 50% effective concentration (EC50) in assay [3] of 0.229 µM. Further, in assay [4], the p alphaKa is 6.57.
As for `C[N+](C)(CCCCCC[N+](C)(C)CCCN1C(=O)c2nccnc2C1=O)CCCN1C(=O)c2ccccc2C1=O`, in assay [1], the pAlpha is -0.59. The same compound came in with a -logKa in assay [2] of 6.25. The response in assay [3] was half-maximal at 1.62 µM (EC50). Besides, in assay [4], the p alphaKa is 5.66.
